Experiments:
[1] = Metabolic stability in mouse hepatic microsomes assessed as compound metabolism after 20 mins; format: ADME; conditions: liver microsomes, read-out: Drug metabolism
How it was run: (§1)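 Compound was incubated for 20 min with human or mouse hepatic microsomal fraction. % liability is the disappearance of parent compound at the end of the incubation.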

[2] = Permeability across human Caco2 cell membrane; format: ADME, cell-based; conditions: Caco-2, read-out: permeability
[3] = Plasma concentration in C57BL/6J mouse at 1 mg/kg, po administered 1 hr before lipid challenge measured after 1 hr post dose; format: ADME, organism-based; set-up: dose 1 mg/kg, route oral
[4] = Metabolic stability in human hepatic microsomes assessed as compound metabolism after 20 mins; format: ADME; conditions: liver microsomes, read-out: Drug metabolism; how it was run: as §1
[5] = test system: Mus musculus; assay: Antihyperlipidemic activity in C57BL/6J mouse assessed as inhibition of rise in plasma triglyceride level at 1 mg/kg, po administered 1 hr before lipid challenge; format: functional
How it was run: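 Fasted male C57Bl/6J mice (n = 10/group) were dosed orally at 1 mg/kg in 0.5% methylcellulose/1% DMSO (10 mL/kg), 1 h before a 100 µL corn oil or water bolus. Blood was taken by intracardiac puncture under isoflurane 1 h after the challenge, and plasma triglycerides were measured with a commercial kit. Inhibition of the TG rise was assessed against vehicle by one-way ANOVA with Dunnett test.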

[6] = molecular target: T1, Diacylglycerol O-acyltransferase 1 (Homo sapiens, UniProt O75907); assay: Inhibition of human recombinant DGAT1 expressed in baculovirus infected Sf9 cells after 60 mins by scintillation counting method
T1 sequence (O75907 whole entry): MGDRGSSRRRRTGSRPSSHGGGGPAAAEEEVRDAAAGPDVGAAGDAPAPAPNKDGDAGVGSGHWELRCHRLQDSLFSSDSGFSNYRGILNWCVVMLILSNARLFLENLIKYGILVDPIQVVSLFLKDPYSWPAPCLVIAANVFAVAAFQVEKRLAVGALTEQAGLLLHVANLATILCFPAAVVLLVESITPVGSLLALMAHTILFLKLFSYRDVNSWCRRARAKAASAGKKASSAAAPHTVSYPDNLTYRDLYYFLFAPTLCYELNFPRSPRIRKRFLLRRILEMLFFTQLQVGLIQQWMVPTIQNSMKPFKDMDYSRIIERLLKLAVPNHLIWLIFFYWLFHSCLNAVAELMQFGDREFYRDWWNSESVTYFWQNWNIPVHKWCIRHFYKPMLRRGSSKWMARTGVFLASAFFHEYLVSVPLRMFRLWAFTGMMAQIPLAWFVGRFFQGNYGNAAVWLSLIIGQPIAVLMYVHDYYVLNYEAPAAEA

SMILES	metabolised at 20 min [1]	Papp [2]	concentration at 1 h [3]	metabolised at 20 min [4]	inhibition in vivo at 1 mg/kg [5]	IC50 [6]
O=C(O)C[C@H]1CC[C@H](c2ccc(C(=O)Nc3nnc(Cc4ccccc4)s3)cc2)CC1	5%	11.2 ×10⁻⁶ cm/s	79.1 ng/mL	0%	95%	–
CC(C)[C@H](NC(=O)c1ccc(-c2ccc(Nc3nnc(Cc4ccccc4)s3)cc2)cc1)C(=O)O	–	0.04 ×10⁻⁶ cm/s	–	–	–	–
O=C(O)CC1CCC(c2ccc(Nc3nnc(Cc4ccccc4)s3)cc2)CC1 (mixture of isomers)	–	–	–	–	–	> 10 µM
CS(=O)(=O)c1nnc(NC(=O)c2ccc([C@H]3CC[C@H](CC(=O)O)CC3)cc2)s1	–	–	–	–	–	> 10 µM
O=C(O)C[C@H]1CC[C@H](c2ccc(C(=O)Nc3nnc(Cc4cccc(F)c4)s3)cc2)CC1	10%	12 ×10⁻⁶ cm/s	–	1%	107%	–
CN(C(=O)c1ccc([C@H]2CC[C@H](CC(=O)O)CC2)cc1)c1nnc(Cc2ccccc2)s1	–	–	–	–	–	> 10 µM
O=C(O)C[C@H]1CC[C@H](c2ccc(C(=O)Nc3nnc(Cc4ccccc4F)s3)cc2)CC1	4%	7.5 ×10⁻⁶ cm/s	–	0%	120%	–
O=C(O)C[C@H]1CC[C@H](c2ccc(C(=O)Nc3nnc(Cc4cccc(Cl)c4)s3)cc2)CC1	14%	8 ×10⁻⁶ cm/s	–	6%	101%	–
